Only some compounds are listed: those with a hit (about 2.5% of all), similar ones and a draw of the others.
NR2E3 ag-1: activates human photoreceptor nuclear receptor NR2E3; Q9Y5X4; GST-NR2E3/biotin-RetCOR TR-FRET, 1536-well; inhibition of corepressor binding, % at 4.78 µM; 320,000 tested, 0.12% active; AID 2300;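 active means percent inhibition above the cutoff of mean plus 3 SD of all tested compounds, set per screening campaign, cut at about 20% in these data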;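 further: 0% = DMSO wells and 100% = biotin wells as full block of FRET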
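Test system – NR2E3–RetCOR corepressor complex · Quantity – NR2E3 fusion 1.35 nM · Buffer or medium – Tris pH 7.5 · Incubation – Compound–protein incubation for 5 h at 4 °C · Technique – TR-FRET, Eu(K)-anti-GST donor, streptavidin-D2 acceptor, ex 340, em 617/671 nm · Evaluation – percent inhibition of 671/617 nm emission ratio versus biotin and DMSO controls · Plate – 1536-well format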
MsrA act: bovine methionine sulfoxide reductase A activation | purified bovine MsrA, absorbance read-out | activation, % at 10.6 µM | 360,000 tested, 0.3% active; in the data active means activation above about 7.5%;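 further: 0% = vehicle and 100% = reference activator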
MsrA inh: bovine MsrA inhibition; purified bovine MsrA, absorbance read-out; 360,000 tested, 0.75% active; inhibition, % at 15.5 µM;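 further: 0% = vehicle wells with enzyme and 100% = reference inhibitor wells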
NadD inh: blocks S. aureus nicotinate mononucleotide adenylyltransferase; purified NadD enzyme, colorimetric absorbance read-out; inhibition, % at 20 µM; 360,000 tested, 0.78% active; in the data active means inhibition above about 26%
NR2E3 ag-2: activates human NR2E3 receptor | CHO-S Gal4-NCOR/VP16-NR2E3 two-hybrid, luciferase | inhibition of corepressor binding, % at 3.98 µM | 360,000 tested, 0.35% active | AID 602229;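 active means inhibition above the mean of all tested compounds plus 3 SD, cut at about 70% in these data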;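 further: 0% = DMSO with NR2E3 transfected cells and 100% = cells lacking NR2E3 construct; higher means lower luciferase signal from less NR2E3 corepressor binding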
GalR3 antag: antagonists of human GalR3 | HEK293 GalR3-CNG cAMP membrane potential fluorescence; galR3 body fused to GalR1 C-terminus | 360,000 tested, 0.44% active | O60755 | inhibition, % at 3 µM;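 active means inhibition above the screen-wide average plus 3 SD, cut at about 13% in these data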;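 further: forskolin and galanin both at EC90 stimulate the cells; cAMP rise reported by CNG channel membrane potential dye signal; 0% = forskolin plus galanin with DMSO and 100% = forskolin alone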
Target sequence (O60755 1-299 limits assumed): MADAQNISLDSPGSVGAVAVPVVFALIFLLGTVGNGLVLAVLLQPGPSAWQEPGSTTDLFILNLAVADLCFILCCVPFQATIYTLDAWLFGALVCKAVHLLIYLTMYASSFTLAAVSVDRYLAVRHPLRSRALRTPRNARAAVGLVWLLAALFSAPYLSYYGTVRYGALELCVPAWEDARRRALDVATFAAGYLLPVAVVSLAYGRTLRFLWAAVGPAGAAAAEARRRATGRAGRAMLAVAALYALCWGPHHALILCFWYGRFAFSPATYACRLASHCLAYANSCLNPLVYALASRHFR
MsrA conf: bovine MsrA inhibition, confirmed; 2,300 tested, 41% active; purified bovine MsrA, absorbance read-out; shares compounds with MsrA inh; inhibition, % at 15.5 µM;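 further: coupled to thioredoxin reductase with NADPH and selenocystamine and DMSO as substrate; 0% = vehicle only and 100% = full effect of reference inhibitor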
Active calls of the source: *. Unless noted, no stated cut-off is given here; in the data, active means inhibition above about 4.5%; inactive means the rest.

Screening O=C(CNc1ccccc1)NNC1=NCCC1 returned NR2E3 ag-1 1.4, MsrA act -3.7, MsrA inh -0.6, NadD inh -5.5, NR2E3 ag-2 -11.1 and GalR3 antag -3.2.
Screening Cc1ccc(C)n1-n1c(C)nc2scc(-c3ccccc3)c2c1=O returned NR2E3 ag-1 -2.7, MsrA act -3.7, MsrA inh 26.9*, NadD inh -0.7, NR2E3 ag-2 11.9, GalR3 antag -7.0 and MsrA conf 25.8*.
Screening Cc1cc(N/N=C/c2ccccc2)nc(N2CCOCC2)n1 returned NR2E3 ag-1 -1.4, MsrA act -4.5, MsrA inh 2.3, NadD inh -4.9, NR2E3 ag-2 -21.8 and GalR3 antag -0.2.
For Cc1cc[n+](-c2[nH]c(=O)sc2/C=N/N=C(\[O-])c2ccccc2)cc1C the results were MsrA act -3.1, MsrA inh 4.7*, NadD inh -0.5, NR2E3 ag-2 -12.5, GalR3 antag -2.8 and MsrA conf 2.0.
Screening CCc1ccc(C(=O)NNC(=S)Nc2ccc(S(N)(=O)=O)cc2)s1 returned NR2E3 ag-1 1.3, MsrA act 2.3, MsrA inh 4.9*, NadD inh 6.6, NR2E3 ag-2 0.5, GalR3 antag 0.3 and MsrA conf 2.2.
`Cc1nnc(Nc2ccccn2)c2ccccc12` gave NR2E3 ag-1 -0.4, MsrA act -5.7, MsrA inh 5.5*, NadD inh -4.9, NR2E3 ag-2 -17.0, GalR3 antag -0.3 and MsrA conf 1.1.
`O=C(NCc1ccco1)C(=O)c1cn(CC(=O)N2CCCC2)c2ccccc12` gave NR2E3 ag-1 -0.3, MsrA act -2.1, MsrA inh 0.0, NadD inh -3.7, NR2E3 ag-2 -5.8 and GalR3 antag -0.6.
Screening Nc1ccc(-c2nc3ncccc3o2)cc1 returned NR2E3 ag-1 3.0, MsrA act -5.7, MsrA inh 6.9*, NadD inh 5.7, NR2E3 ag-2 -24.1, GalR3 antag -4.4 and MsrA conf 4.6*.
For COc1ccccc1/C=C\C=N\NC(=O)CCn1nnc2ccccc21 the results were NR2E3 ag-1 -2.2, MsrA act -10.8, MsrA inh 5.0*, NadD inh -2.0, NR2E3 ag-2 18.1, GalR3 antag -3.1 and MsrA conf 3.7.
Screening CCN(CC)S(=O)(=O)c1ccc(N/N=C/c2cccnc2)nc1 returned NR2E3 ag-1 3.9, MsrA act -5.4, MsrA inh 5.8*, NadD inh -1.3, NR2E3 ag-2 -17.3, GalR3 antag -6.0 and MsrA conf 4.7*.
For O=C(/C=C/c1cn(-c2ccccc2)nc1-c1ccccc1)Nc1ccc(C(=O)O)cc1 the results were NR2E3 ag-1 3.1, MsrA act -3.4, MsrA inh 1.3, NadD inh 6.2, NR2E3 ag-2 3.7 and GalR3 antag 1.6.
CC1(C)S/C(=N/N=C/c2cccs2)NC1=O was read as NR2E3 ag-1 -1.8, MsrA act 1.1, MsrA inh 4.7*, NadD inh -8.4, NR2E3 ag-2 -62.1, GalR3 antag 2.4 and MsrA conf 3.9.
`Cc1ccc(NC2=C(Cl)C(=O)OC2OC(C)C)cc1` (stereo not given) gave NR2E3 ag-1 -1.0, MsrA act -6.8, MsrA inh -0.8, NadD inh -5.4, NR2E3 ag-2 -8.1 and GalR3 antag -3.3.
Screening CCOC(=O)/C(C#N)=C1/C=CN(C)C=N1 returned NR2E3 ag-1 2.0, MsrA act -7.0, MsrA inh 7.4*, NadD inh -8.1, NR2E3 ag-2 1.6, GalR3 antag -2.5 and MsrA conf 5.7*.
`CC(=O)Cc1nsc(NC(=O)c2ccc(-c3ccc(F)cc3)o2)n1` gave NR2E3 ag-1 2.2, MsrA act -5.7, MsrA inh 7.0*, NadD inh -9.1, NR2E3 ag-2 -38.3, GalR3 antag 4.6 and MsrA conf 5.4*.
CCOC(=O)/C(C#N)=C1/C=CN(c2ccc(C)cc2)C=N1 was read as NR2E3 ag-1 0.8, MsrA act -5.7, MsrA inh 6.6*, NadD inh -1.7, NR2E3 ag-2 -54.9, GalR3 antag 5.7 and MsrA conf 5.2*.
`Cc1ccccc1C(=O)/C=C1\NC(=O)CS1` gave NR2E3 ag-1 4.1, MsrA act -6.3, MsrA inh 6.3*, NadD inh -2.7, NR2E3 ag-2 -6.8, GalR3 antag 0.2 and MsrA conf 6.6*.
Screening Cc1cc(C)c2c3c(sc2n1)C(c1cccc(F)c1)C(C#N)=C(N)O3 (stereo not given) returned NR2E3 ag-1 2.7, MsrA act -3.3, MsrA inh 10.2*, NadD inh 5.3, NR2E3 ag-2 12.4, GalR3 antag -3.1 and MsrA conf 3.9.
`O=c1c2c(-c3ccc(Cl)cc3)csc2ncn1/N=C/c1cccc([N+](=O)[O-])c1O` gave NR2E3 ag-1 3.0, MsrA act -4.2, MsrA inh 0.9, NadD inh 9.4, NR2E3 ag-2 -22.9 and GalR3 antag -4.0.
For O=C1NC(=Nc2ccccc2)c2ccc([N+](=O)[O-])cc21 the results were NR2E3 ag-1 1.4, MsrA act 5.9, MsrA inh -1.2, NadD inh -2.1, NR2E3 ag-2 -9.4 and GalR3 antag 0.6.
Screening COc1cccc(S(=O)(=O)N(C)C[C@H]2Oc3cc(Br)ccc3S(=O)(=O)N([C@@H](C)CO)C[C@H]2C)c1 returned MsrA act -2.5, MsrA inh -0.3, NadD inh -4.6, NR2E3 ag-2 -43.6 and GalR3 antag -5.0.
COc1cccc(/C=C2\SC(N3CCC(C)CC3)=NC2=O)c1OC was read as NR2E3 ag-1 -0.3, MsrA act -4.3, MsrA inh 5.9*, NadD inh -0.5, NR2E3 ag-2 -50.2, GalR3 antag -10.6 and MsrA conf 3.8.
For N#Cc1c(N2CCCC2)ccc(Br)c1Cl the results were NR2E3 ag-1 0.7, MsrA act -11.2, MsrA inh 6.0*, NadD inh -7.3, NR2E3 ag-2 18.1, GalR3 antag -0.5 and MsrA conf 9.0*.
N#CC1=C2N=C(N)c3ccccc3N2C2=C(C(=O)CCC2)C1c1ccccc1F (stereo not given) was read as NR2E3 ag-1 2.1, MsrA act -2.0, MsrA inh 1.0, NadD inh 1.2, NR2E3 ag-2 -7.5 and GalR3 antag -15.2.
Cc1nn(C)cc1C(C(=O)NC1CCCCC1)N(C(=O)Cn1nnc2ccccc21)c1ccc(F)cc1 (stereo not given) was read as NR2E3 ag-1 -3.2, MsrA act -5.2, MsrA inh -0.7, NadD inh 0.9, NR2E3 ag-2 1.3 and GalR3 antag -4.7.
Screening COc1ccc(C2=NS(=O)(=O)N(C)C(C(=O)N3CCC(C(N)=O)CC3)=C2)cc1 returned NR2E3 ag-1 0.7, MsrA act -4.4, MsrA inh 6.1*, NadD inh -1.7, NR2E3 ag-2 -31.1 and MsrA conf 3.3.

Bioassay records from PubChem BioAssay.
